According to PMC9272570 (Journal of Drug Delivery Science and Technology, 2022):

What was measured:
[1] = test system: duodenum; assay: In-situ rabbit intestinal perfusion, duodenum; type: in vivo
Procedure, shortened: (§1)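 Rabbits were anaesthetised with IM chlorpromazine 2 mg/kg, then ketamine 45 mg/kg twice at a 15 min interval. The segment was cannulated (duodenum 15 cm, jejuno-ileum 30 cm) and rinsed with 37 °C saline. Test compound at 30 μg/ml in PBS with 10% v/v PEG 200 was perfused at 0.27 ml/min. Effluent was collected every 10 min for 2 h, weighed and assayed by HPLC-UV at 210 nm. Fa, ARL and L95% came from second-hour, water-flux-corrected Cout/Cin. Pathway was judged from PeA dependence on water flux.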

[2] = test system: jejuno-ileum; assay: In-situ rabbit intestinal perfusion, jejuno-ileum; type: in vivo
Procedure, shortened: as §1

[3] = Dissolution studies; type: physicochemical; details: 50 rpm
Procedure, shortened: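 900 ml medium (0.01 M phosphate buffer), 37 ± 0.5 °C. Load: 400 mg test compound or equivalent; formulations contained avicel and aerosil. 5 ml samples withdrawn at 5, 10, 15, 30, 45 and 60 min, filtered (0.45 μm) and replaced with fresh medium. Quantified by reversed-phase C18 HPLC (0.02 M KH2PO4 pH 6.8:acetonitrile 25:75). Cumulative amount dissolved expressed as % of load. Triplicates.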

[4] = SEM in brackets, n = 3, listed as lopinavir
[5] = from regression of absorptive clearance vs water flux

- ARL (anatomical reserve length) [1]: −261.18 cm
- %Fa/L (percentage fraction absorbed per unit length) ([1]; SEM in brackets, n = 3): 1.61 (0.454) %cm^−1
- L95% (required length for 95% absorption) ([1]; SEM in brackets, n = 3): 276.18 (121.5) cm
- Rout/Rin (fraction remaining after absorption) ([1]; SEM in brackets, n = 3): 0.759 (0.068)
- L95% (required length for 95% absorption) [1, 4]: 276.18 cm
- Absorption pathway: Paracellular [1, 5]: 38.3%
- Absorption pathway: Transcellular [1, 5]: 61.7%
- ARL (anatomical reserve length) [2]: −240.22 cm
- %Fa/L (percentage fraction absorbed per unit length) ([2]; SEM in brackets, n = 3): 1.17 (0.27) %cm^−1
- L95% (required length for 95% absorption) ([2]; SEM in brackets, n = 3): 339.54 (79.03) cm
- Rout/Rin (fraction remaining after absorption) ([2]; SEM in brackets, n = 3): 0.657 (0.083)
- L95% (required length for 95% absorption) [2, 4]: 339.54 cm
- Absorption pathway: Paracellular [2, 5]: 0%
- Absorption pathway: Transcellular [2, 5]: 100%
- total amount liberated after 1 h ([3]; 1% w/v Tween 80 in phosphate buffer pH 6.8, 37 °C): 41.85 % of the dose
- % DE (dissolution efficiency) ([3]; 900 ml 1% w/v Tween 80 in 0.01 M phosphate buffer pH 6.8, 37 °C, 60 min, SD, n = 3): 24.96 (1.48) %
Compound: Cc1cccc(C)c1OCC(=O)N[C@@H](Cc1ccccc1)[C@@H](O)C[C@H](Cc1ccccc1)NC(=O)[C@H](C(C)C)N1CCCNC1=O [Pure Lopinavir, Lopinavir]
